Screens (PubChem)
Sampled rows, rich in hits. Any-hit rate of the full collection: about 12%.
Autophagy HCS: autophagy modulation, high-content screen | MEF GFP-LC3 puncta imaging; test concentration mostly 10 µM | calls only at 10 µM (by protocol) | hit rate 0.98% among 190,000 | AID 463193;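 active means percentage of spot-positive cells more than 3 SD above its plate mean, without a fluorescence outlier flag or 80% toxicity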;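 further: spot-positive cell cutoff set from DMSO-treated cells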
MT stabilize HCS: microtubule stabilizers in HeLa cells; hit rate 0.83% among 200,000; HeLa tubulin immunostaining HCS, 24 h; share of cells brighter than vehicle mean+2SD; % tubulin-high responders, % at 10 µM;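 active means plate Z-score above 3 for both tubulin-high and condensed-nucleus cell shares, with cell loss under 80%, at 10 µM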;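 further: anti alpha tubulin signal scored within the nucleus-defined area of each cell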
bCat nuc transl: alters nuclear translocation of beta-catenin in HeLa cells; immunofluorescence imaging; nuclear translocation activity, % at 5 µM; hit rate 0.3% among 190,000; AID 1665;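 active means nuclear translocation activity above 50% at 5 µM, with a well cell count of 50 or more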;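 further: per-cell ratio of nuclear to cytoplasmic median beta-catenin stain intensity; plate controls were DMSO negative control for no effect and GSK-3 inhibitor IX positive control for full effect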
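test system = HeLa cells, endogenous beta-catenin | dosing = single 5 µM dose plus 0.02–20 µM confirmation series | times = compound treatment 24 h, 37°C, 5% CO2 | technique = beta-catenin immunofluorescence imaging with DAPI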
CHOP inh: inhibitors of CHOP induction in ER stress response; CHO-K1 CHOP-promoter luciferase, tunicamycin-induced, 15-18 h; inhibition, % at 10 µM; hit rate 3.8% among 220,000; AID 2732;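 active means compounds that reduced the stress-induced luciferase reporter signal by more than about 70% of percent inhibition, limit read from the data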;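 further: 0% = tunicamycin plus vehicle and 100% = wells without tunicamycin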
Dynein cargo inh: blocks dynein driven cargo transport along microtubules; 3617.4 mouse cells, GR-EGFP nuclear translocation imaging; test concentration mostly 20 µM; stimulated with dexamethasone, 1 µM; hits give low values; z-score, hits read low; hit rate 0.47% among 220,000;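 active means plate z-score of nuclear minus cytoplasmic receptor signal below a set negative limit, without overly bright fluorescence or cell loss, cut at about -3.5 in these data, passing the limit was not always enough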;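 further: z-score of nuclear minus cytoplasmic ring GR-EGFP intensity difference per well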
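Buffer or medium: Induction medium lacking tetracycline, stripped serum | Also added: Dexamethasone agonist, 1.0 µM final, for 30 min | Timing: 48 h induction, 1 h compound, 30 min dex at 37 °C | Detection: Formaldehyde fixation, Hoechst nuclear stain, 10x automated fluorescence imaging | Measure: Nuclear versus cytoplasmic GR-EGFP signal, averaged per well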
L major viab: reduces viability of Leishmania major promastigotes | inhibition, % at 10 µM | AID 1063 | hit rate 9% among 200,000 | resazurin fluorescence viability; in the data active means inhibition above about 50%;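 further: promastigotes grown with compound for 44 hours at 28 °C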
Active calls of the source: *; i = inactive; · = no result given; + = active, no number.

SMILES	Autophagy HCS	MT stabilize HCS	bCat nuc transl	CHOP inh	Dynein cargo inh	L major viab
Cc1ccc(Nc2nc(N)nc(CN3CCN(C(=O)c4ccco4)CC3)n2)cc1Cl	i	4	1	31	1.9	14
S=C(NNc1ccc2ccccc2c1)NC1CCCCC1	i	5	2	81*	-0.42	13
CCOC(=O)C1CCN(c2c(NCCN3CCN(c4ccccc4)CC3)c(=O)c2=O)CC1	·	4	-2	5	-1	-6
Cc1cccc(C(=O)N[C@H](C(=O)Nc2nc(C)cs2)C(C)C)c1	i	2	·	14	-0.56	64*
Cn1cc(Br)c(C(=O)NC(=S)Nc2ccc(S(N)(=O)=O)cc2)n1	+	10	-3	-3	2.8	-1
CC(=O)N1CCc2cc(N=NC3=C(O)CC(C)(C)CC3=O)ccc21	i	3	-2	-1	0.65	-3
CCn1ccnc1CN(C)Cc1cn(-c2cccc(C)c2)nc1-c1cccc(F)c1	i	2	-1	9	0.27	99*
O=C(C(=O)N1CCCc2ccccc21)c1cn(CC(=O)N2CCOCC2)c2ccccc12	i	3	1	17	-1.3	-6
Oc1ccccc1-c1nc(NCCN2CCOCC2)c2ccccc2n1	i	4	-2	47	-0.82	49
COc1ccc(CCNC(=O)COc2ccc(S(=O)(=O)NC3CCCCC3)cc2Cl)cc1	i	2	-1	59	0.15	75*
Cc1cc2c(cc1C)C(c1cccc([N+](=O)[O-])c1)CC(=O)N2 (stereo not given)	i	2	·	13	-0.34	53*
CCOC(=O)N1CCN(C(=S)Nc2ccc(C)cc2)CC1	i	3	-2	8	-0.69	-8
CC(=O)Nc1ccc(S(=O)(=O)Nc2cccc(-c3csc(C)n3)c2)cc1	i	6	1	19	-1.1	3
CCCCCCOc1ccc(N2C(=O)CC(N3CCN(CCN=CC4C(=O)CC(C)(C)CC4=O)CC3)C2=O)cc1 (stereo not given)	i	5	0	71*	0.14	1
Cc1cc(C)nc(NC(=O)c2ccc([N+](=O)[O-])o2)n1	i	2	8	22	-0.76	56*
COc1cccc(N2CCN(C3CC(=O)N(c4ccc(F)c(Cl)c4)C3=O)CC2)c1 (stereo not given)	i	1	·	71*	-1.3	-8
CCN(CC)S(=O)(=O)c1ccc(OC)c(NC(=S)Nc2cccc(C)c2C)c1	i	1	-2	11	-0.57	97*
CCOC(=O)C1(Cc2cccc(OC)c2)CCN(Cc2cccc3cnccc23)CC1	i	4	-1	15	2.6	91*
Cc1ccc(C)c(S(=O)(=O)Nc2ccccc2C(=O)Nc2cc(C)on2)c1	i	3	-6	-4	1.5	35
O=C(NNC(=O)C1CCCN(c2ncccn2)C1)c1ccncc1 (stereo not given)	i	2	0	21	0.83	-8
CN(Cc1nc(-c2cnccn2)no1)CC1CCN(Cc2ccccc2)CC1	i	2	0	-10	1.2	91*
CCOC(=O)c1ccc(NC2=CC(=O)C(=O)c3ccccc32)cc1	i	1	4	17	-1	100*
O=C(CCN1CCN(C/C=C/c2ccccc2)CC1)Nc1ccccc1	i	1	-1	53	-1.2	93*
COc1cccc(-c2nn(-c3ccccc3)cc2/C=C(/NC(=O)c2ccccc2)C(=O)O)c1	·	·	-1	7	-0.59	·
CCN(CC)S(=O)(=O)c1ccc(N2CCOCC2)c(NC(=O)c2c3c(nc4ccccc24)CCC3)c1	i	1	3	-1	-0.46	-2
SMILES	Autophagy HCS	MT stabilize HCS	bCat nuc transl	CHOP inh	Dynein cargo inh	L major viab
O=C(Nc1nc2ccccc2n1CCN1CCCCC1)c1ccc(Cl)cc1	i	3	-12	28	-0.52	2
O=C(NCc1cccnc1)C1CCCN(Cc2cnn(-c3ccccc3)c2-n2cccc2)C1 (stereo not given)	i	3	·	17	0.54	8
COC(=O)N/N=C/c1cn(Cc2ccc(F)cc2)c2ccccc12	·	·	0	0	-0.58	·
CCCn1c(SCC(=O)NC(=O)NC(C)(C)C)n[nH]c1=O	i	2	-3	10	-0.54	-6
Cc1sc2nc(CSc3ccccc3)nc(N3CCOCC3)c2c1C	i	1	·	72*	0.87	82*
Cc1nn(-c2ccccc2)c2c1C(c1ccc(O)c(O)c1)N1C(=N2)C(Nc2ccccc2)=Nc2ccccc21 (stereo not given)	+	3	1	5	-3.1	90*
O=C(CSc1nnc(-c2cccs2)o1)N1CCc2ccccc21	i	3	2	24	-0.1	2
CC1CCN(C2=NC(=O)/C(=C/c3cn(-c4ccccc4)nc3-c3cccc(S(=O)(=O)N(C)C)c3)S2)CC1	i	4	-4	31	0.059	80*
CCn1c(Cc2ccccc2)nnc1SCc1cccc(C(=O)O)c1	i	1	-2	31	1.3	61*
Cc1ccc(CNC(=O)CSc2ccc(-c3ccco3)nn2)cc1	i	3	0	20	-0.39	63*
Clc1ccc2c(N/N=C/c3cccnc3)ccnc2c1	i	10	0	-1	-0.61	100*
CCc1nn(-c2ccccc2)c(N)c1-c1ccc(OC)c(OC)c1	i	2	·	17	0.34	0
O=C(Nc1ccon1)c1csc2c1CCCC2	i	3	-2	59	-0.92	78*
Fc1ccc(OCCOCCNCC2CCCO2)cc1 (stereo not given)	i	2	0	8	-0.81	31
Cc1nn(C(C)(C)C)c(OC(=O)c2ccc3c(c2)OCO3)c1Sc1ccccc1	i	2	-6	44	-0.058	8
CN(c1ccccc1)S(=O)(=O)c1ccc(C(=O)N2CCc3ccccc3C2)cc1	i	3	-1	36	0.37	96*
C=CCN(C(=O)c1ccccc1)c1ccc(OC)cc1	i	43*	17	·	0.51	9
COc1ccc(Nc2nc(N)nc(CN3CCc4ccccc4C3)n2)cc1	i	8	·	25	-1.2	7
CCC(CC)c1nnc(NC(=O)Cc2ccccc2[N+](=O)[O-])s1	i	8	-1	7	0.93	16
S=c1[nH]ccn1-c1c(Cl)cccc1Cl	·	·	-2	-1	-1.9	·
CCn1c(C)nc2cc(C(=O)OC(C(F)(F)C(F)F)C(F)(F)C(F)F)ccc21	i	3	·	74*	2.1	100*
